# From ChEMBL document CHEMBL4373711, “Development of 3,5-Dinitrophenyl-Containing 1,2,4-Triazoles and Their Trifluoromethyl Analogues as Highly Efficient Antitubercular Agents Inhibiting Decaprenylphosphoryl-β-d-ribofuranose 2'-Oxidase” (J Med Chem, 2019)
# The source made the active and inactive calls. No cut-off for these calls is given here.
# Assays:
# Mycobacterium kansasii [1] = assay: Antimycobacterial activity against Mycobacterium kansasii 6509/96 after 7 days; format: functional; conditions: 6509/96, 168 h
# Method in brief: (§1)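 Microdilution in Šula's semisynthetic medium; compounds in DMSO at 32–0.03 µM. Inoculum from 1.0 McFarland suspension diluted 10-4. […] Isoniazid and rifampicin as reference drugs.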
# Mycobacterium kansasii [2] = assay: Antimycobacterial activity against Mycobacterium kansasii 6509/96 after 14 days; format: functional; conditions: 6509/96, 336 h; method in brief: as §1
# Mycobacterium kansasii [3] = assay: Antimycobacterial activity against Mycobacterium kansasii 6509/96 after 21 days; format: functional; conditions: 6509/96, 504 h; method in brief: as §1
# [4] = test system: Mycobacterium tuberculosis; assay: Antimycobacterial activity against XDR Mycobacterium tuberculosis Praha 131 after 21 days; format: functional; conditions: Praha 131, 504 h
# Method in brief: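 M. tuberculosis strains (H37Rv and clinical MDR/XDR isolates) tested by microdilution in Šula's semisynthetic medium. Compounds were dissolved in DMSO and tested at 32 to 0.03 µM in twofold steps. Inoculum was a 1.0 McFarland suspension diluted 10-3. Plates were incubated at 37 °C and read at 14 and 21 days.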
# Staphylococcus aureus [5] = assay: Antibacterial activity against Staphylococcus aureus subsp. aureus ATCC 29213 CCM 4223 at highest concentration measured after 24 to 48 hrs by alamar blue dye based broth microdilution assay; format: functional, organism-based
# Staphylococcus aureus [6] = assay: Antibacterial activity against methicillin-resistant Staphylococcus aureus subsp. aureus ATCC 43300 CCM 4750 at highest concentration measured after 24 to 48 hrs by alamar blue dye based broth microdilution assay; format: functional, organism-based
# Enterococcus faecalis = assay: Antibacterial activity against Enterococcus faecalis ATCC 29212 CCM 4224 at highest concentration measured after 24 to 48 hrs by alamar blue dye based broth microdilution assay; format: functional, organism-based
# Serratia marcescens = assay: Antibacterial activity against Serratia marcescens at highest concentration measured after 24 to 48 hrs by alamar blue dye based broth microdilution assay; format: functional, organism-based
# Pichia kudriavzevii = assay: Antifungal activity against Candida krusei ATCC 6258 CCM8271 at highest concentration measured after 24 to 48 hrs by alamar blue dye based broth microdilution assay; format: functional, organism-based
# Aspergillus fumigatus = assay: Antifungal activity against Aspergillus fumigatus ATCC 204305 at highest concentration measured after 24 to 48 hrs by alamar blue dye based broth microdilution assay; format: functional, organism-based
# Lichtheimia corymbifera = assay: Antifungal activity against Lichtheimia corymbifera CCM 8077 at highest concentration measured after 24 to 48 hrs by alamar blue dye based broth microdilution assay; format: functional, organism-based
# [7] = test system: Trichophyton interdigitale; assay: Antifungal activity against Trichophyton interdigitale ATCC 9533 CCM 8377 at highest concentration measured after 72 to 120 hrs by alamar blue dye based broth microdilution assay; format: functional
# HepG2 = assay: Cytotoxicity against human HepG2 cells assessed as reduction in cell viability after 48 hrs by CellTiter 96 aqueous one solution assay; format: cell-based; conditions: HepG2, 48 h
# [8] = Cytotoxicity against human HepG2 cells assessed as cell viability at 30 uM after 48 hrs by CellTiter 96 aqueous one solution assay relative to control; format: cell-based; conditions: read-out: Activity
# Method in brief: (§2)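 HepG2 (DMEM, 10% FBS, 1 mM pyruvate) or A431 (DMEM, 10% FBS) seeded 10,000 cells/well, 24 h at 37 °C, 5% CO2, then 30 µM compound for 48 h. MTS reagent 60 min, absorbance 490 nm, background subtracted; 0.1% DMSO vehicle = 100%, 10% SDS = 0% viability.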
# A-431 = assay: Cytotoxicity against human A431 cells assessed as reduction in cell viability after 48 hrs by CellTiter 96 aqueous one solution assay; format: cell-based; conditions: A-431, 48 h
# [9] = Cytotoxicity against human A431 cells assessed as cell viability at 30 uM after 48 hrs by CellTiter 96 aqueous one solution assay relative to control; format: cell-based, A-431; conditions: read-out: Activity; method in brief: as §2
# [10] = target: T1, Decaprenylphosphoryl-beta-D-ribose oxidase (Mycobacterium tuberculosis (strain ATCC 25618 / H37Rv)) (UniProt P9WJF1); assay: Inhibition of DprE1 in Mycobacterium tuberculosis H37Rv assessed as accumulation of trehalose dimycolates at 10 times MIC measured after 24 hrs in presence of [14C]-acetate by TLC-based autoradiography
# T1 sequence (whole entry): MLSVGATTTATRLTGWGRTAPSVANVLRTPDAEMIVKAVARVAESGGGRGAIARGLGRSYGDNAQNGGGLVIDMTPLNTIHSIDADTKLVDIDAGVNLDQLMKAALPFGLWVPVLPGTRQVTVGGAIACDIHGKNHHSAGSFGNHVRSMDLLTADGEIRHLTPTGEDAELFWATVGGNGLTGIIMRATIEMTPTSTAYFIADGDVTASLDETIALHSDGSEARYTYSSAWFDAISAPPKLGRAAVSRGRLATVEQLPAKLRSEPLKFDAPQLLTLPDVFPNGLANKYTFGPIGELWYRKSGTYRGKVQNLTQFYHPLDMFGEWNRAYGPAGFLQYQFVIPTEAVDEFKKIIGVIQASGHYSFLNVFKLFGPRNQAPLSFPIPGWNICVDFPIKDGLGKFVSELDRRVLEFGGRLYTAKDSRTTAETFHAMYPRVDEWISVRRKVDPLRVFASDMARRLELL
# Method in brief: (§3)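 M. tuberculosis H37Rv cultures were exposed to compound at final 10× or 100× MIC, or to DMSO, together with [14C]-acetate at 1 µCi/ml final. After 24 h, lipids were extracted in CHCl3/CH3OH (2:1) for 2 h at 65 °C and given two Folch washes. Extracts were run on TLC in CHCl3/CH3OH/H2O (20:4:0.5), then autoradiographed for 7 days at -80 °C.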
# [11] = target: T1, Decaprenylphosphoryl-beta-D-ribose oxidase (Mycobacterium tuberculosis (strain ATCC 25618 / H37Rv)); assay: Inhibition of DprE1 in Mycobacterium tuberculosis H37Rv assessed as accumulation of trehalose dimycolates at 100 times MIC measured after 24 hrs in presence of [14C]-acetate by TLC-based autoradiography; method in brief: as §3
# [12] = target: T1, Decaprenylphosphoryl-beta-D-ribose oxidase (Mycobacterium tuberculosis (strain ATCC 25618 / H37Rv)); assay: Inhibition of DprE1 in Mycobacterium tuberculosis H37Rv assessed as accumulation of trehalose monomycolates at 100 times MIC measured after 24 hrs in presence of [14C]-acetate by TLC-based autoradiography; method in brief: as §3
# [13] = Selectivity index, ratio of IC50 for human HepG2 cells to MIC>99 for antimycobacterial activity against Mycobacterium avium CNCTC My 330/88 after 21 days; format: toxicity; conditions: read-out: Selectivity Index
# [14] = Selectivity index, ratio of IC50 for human HepG2 cells to MIC>99 for antimycobacterial activity against Mycobacterium kansasii CNCTC My 235/80 after 21 days; format: toxicity; conditions: read-out: Selectivity Index
# [15] = Selectivity index, ratio of IC50 for human HepG2 cells to MIC>99 for antimycobacterial activity against Mycobacterium kansasii 6509/96 after 7 days; format: toxicity; conditions: read-out: Selectivity Index
# [16] = Selectivity index, ratio of IC50 for human HepG2 cells to MIC>99 for antimycobacterial activity against Mycobacterium kansasii 6509/96 after 21 days; format: toxicity; conditions: read-out: Selectivity Index
# [17] = Selectivity index, ratio of IC50 for human A431 cells to MIC>99 for antimycobacterial activity against Mycobacterium kansasii 6509/96 after 14 days; format: toxicity; conditions: read-out: Selectivity Index
# [18] = Selectivity index, ratio of IC50 for human A431 cells to MIC>99 for antimycobacterial activity against XDR Mycobacterium tuberculosis Praha 131 after 21 days; format: toxicity; conditions: read-out: Selectivity Index
SMILES,MIC99 (Mycobacterium kansasii [1]),MIC99 (Mycobacterium kansasii [2]),MIC99 (Mycobacterium kansasii [3]),MIC99 [4],Activity (Staphylococcus aureus [5]),Activity (Staphylococcus aureus [6]),Activity (Enterococcus faecalis),Activity (Serratia marcescens),Activity (Pichia kudriavzevii),Activity (Aspergillus fumigatus),Activity (Lichtheimia corymbifera),Activity [7],IC50 (HepG2),"viability at 48 h, 30 µM [8]",IC50 (A-431),"viability at 48 h, 30 µM [9]",inhibition [10],inhibition [11],inhibition [12],also measured
O=[N+]([O-])c1cc(-c2nnc(SCc3ccccc3)n2Cc2ccccc2)cc([N+](=O)[O-])c1,0.03 µM,0.03 µM,0.03 µM,0.03 µM,inactive,inactive,inactive,inactive,inactive,inactive,inactive,inactive,> 30 µM,106%,> 30 µM,111%,inactive,Active,Active,–
COc1ccc(CSc2nnc(-c3cc([N+](=O)[O-])cc([N+](=O)[O-])c3)n2Cc2ccccc2)cc1,0.03 µM,0.03 µM,0.03 µM,0.03 µM,inactive,inactive,inactive,inactive,inactive,inactive,inactive,inactive,> 30 µM,104%,> 30 µM,92%,inactive,Active,Active,–
O=[N+]([O-])c1cc(-c2nnc(SCc3ccccc3)n2Cc2ccccc2)cc(C(F)(F)F)c1,0.03 µM,0.03 µM,0.03 µM,0.06 µM,inactive,inactive,inactive,inactive,inactive,inactive,inactive,inactive,21.5 µM,18%,10.1 µM,37%,Active,–,–,selectivity ratio at 504 h [13]: > 100; selectivity ratio at 504 h [14]: > 100; selectivity ratio at 168 h [15]: > 100; selectivity ratio at 504 h [16]: > 100; selectivity ratio at 336 h [17]: > 100; selectivity ratio at 504 h [18]: > 100
COc1ccc(Cn2c(SCc3cc([N+](=O)[O-])cc([N+](=O)[O-])c3)nnc2-c2ccccc2)cc1,–,–,–,4 µM,inactive,inactive,inactive,inactive,inactive,inactive,inactive,inactive,> 30 µM,133%,> 30 µM,127%,inactive,inactive,inactive,–
CCCCCCn1c(SCc2cc([N+](=O)[O-])cc([N+](=O)[O-])c2)nnc1-c1ccccc1,1 µM,2 µM,2 µM,4 µM,inactive,inactive,inactive,inactive,inactive,inactive,inactive,inactive,–,–,–,–,inactive,inactive,inactive,–
COc1ccc(CSc2nnc(-c3cc([N+](=O)[O-])cc(C(F)(F)F)c3)n2Cc2ccccc2)cc1,0.5 µM,1 µM,1 µM,1 µM,inactive,inactive,inactive,inactive,inactive,inactive,inactive,inactive,> 30 µM,86%,> 30 µM,74%,Active,–,–,–
